What is called half-life is the time in which the quantity being followed falls by half. A higher half-life goes with slow decline. As a reminder, the IC50 is the point on the concentration scale where inhibition reaches its midpoint.

Starred links: 1 amine or outer side, 2 acyl side, 3 side chain; linkers in the order of their positions; H or OH if unused. Non-standard residues stand in square brackets, D forms with d. Residues, ends and D or L forms follow the SMILES beside them. X1 = NCCCC(CC(=O)[*:2])N[*:1]

Data set [1] can be described thus: Average tissue concentration of conjugate at a dose of 3 mg/Kg in BALB/c mice pancreas when given s.c. measured after 24 h; n=3. The note with it: mouse, in vivo, sc. Type of data set: ADME.
Data set [2] is described as follows: Average tissue concentration of conjugate at a dose of 3 mg/Kg in BALB/c mice MLN when given s.c. measured after 24 h; n=3. The data set is classed as ADME. The note with it: mouse, in vivo, sc.
Data set [3] can be described thus: Average tissue concentration of conjugate at a dose of 3 mg/Kg in BALB/c mice testes when given s.c. measured after 24 h; n=3. The data set is classed as ADME, tissue-based, Testis. The note with it: mouse, in vivo, sc.
Data set [4] in a line: Average tissue concentration of conjugate at a dose of 3 mg/Kg in BALB/c mice heart when given i.v. measured after 24 h; n=3. Type of data set: ADME, tissue-based. The note with it: mouse, in vivo, iv.
A short description of data set [5]: Average tissue concentration of conjugate at a dose of 3 mg/Kg in BALB/c mice large intestine when given s.c. measured after 24 h; n=3. The data set is classed as ADME, tissue-based. The note with it: mouse, in vivo, sc.
A short description of data set [6]: Average tissue concentration of conjugate at a dose of 3 mg/Kg in BALB/c mice heart when given s.c. measured after 24 h; n=3. The data set is classed as ADME, tissue-based. Conditions: mouse, in vivo, sc.
Data set [7] in a line: Average tissue concentration of conjugate at a dose of 3 mg/Kg in BALB/c mice MLN when given i.v. measured after 24 h; n=3. The data set is classed as ADME. Conditions: mouse, in vivo, iv.
Data set [8] can be described thus: Average tissue concentration of conjugate at a dose of 3 mg/Kg in BALB/c mice small intestine when given s.c. measured after 24 h; n=3. The data set is classed as ADME, tissue-based. Conditions: mouse, in vivo, sc.
The nature of data set [9]: Average tissue concentration of conjugate at a dose of 3 mg/Kg in BALB/c mice small intestine when given i.v. measured after 24 h; n=3. The data set is classed as ADME, tissue-based. The note with it: mouse, in vivo, iv.
Data set [10] relates to BCL1. In words: Inhibitory concentration against BCL1 cell proliferation in WST-1 assay. Type of data set: functional, Mus musculus. An outline of the steps: (§1)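 BCL1 cells, 2000 per well, grown in DMEM with 10% FBS at 37 °C and 5% CO2. Exposed to conjugate for 3 days, then viable cells read by WST-1 absorbance at 450 nm. Value is the concentration at which absorbance fell below 50% of untreated control; triplicates.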

A short description of data set [11]: Average tissue concentration of conjugate at a dose of 3 mg/Kg in BALB/c mice skin when given i.v. measured after 24 h; n=3. Type of data set: ADME. Conditions: mouse, in vivo, iv.
Data set [12] has as its system CD40 mRNA. In words: […] CD40 expression in BCL1 cells treated with 10 uM peptide nucleic acid (PNA)conjugate; n=3. The data set is classed as functional, cell-based. Conditions: Mus musculus. Put shortly: (§2)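 Mouse BCL1 cells in DMEM with 10% FBS, given conjugate at 1, 3 or 10 μM by free uptake (no transfection agent) for 3 days. Cells trypsinised and stained 1 h with FITC anti-CD40 (HM40-3) or isotype control, then surface CD40 read by flow cytometry. Results are % untreated control, mean ± SD, n = 3.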

The nature of data set [13]: Average tissue concentration of conjugate at a dose of 3 mg/Kg in BALB/c mice testes when given i.v. measured after 24 h; n=3. Type of data set: ADME, tissue-based, Testis. Conditions: mouse, in vivo, iv.
The nature of data set [14]: Average tissue concentration of conjugate at a dose of 3 mg/Kg in BALB/c mice liver when given s.c. measured after 24 h; n=3. The data set is classed as ADME, tissue-based. The note with it: mouse, in vivo, sc.
A short description of data set [15]: Average tissue concentration of conjugate at a dose of 3 mg/Kg in BALB/c mice large intestine when given i.v. measured after 24 h; n=3. Type of data set: ADME, tissue-based. Conditions: mouse, in vivo, iv.
A short description of data set [16]: Average tissue concentration of conjugate at a dose of 3 mg/Kg in BALB/c mice liver when given i.v. measured after 24 h; n=3. The data set is classed as ADME, tissue-based. The note with it: mouse, in vivo, iv.
Data set [17] can be described thus: Average tissue concentration of conjugate at a dose of 3 mg/Kg in BALB/c mice lungs when given i.v. measured after 24 h; n=3. Type of data set: ADME. The note with it: mouse, in vivo, iv.
The nature of data set [18]: Average tissue concentration of conjugate at a dose of 3 mg/Kg in BALB/c mice lungs when given s.c. measured after 24 h; n=3. Type of data set: ADME. The note with it: mouse, in vivo, sc.
Data set [19] is described as follows: Average tissue concentration of conjugate at a dose of 3 mg/Kg in BALB/c mice kidney when given s.c. measured after 24 h; n=3. The data set is classed as ADME. The note with it: mouse, in vivo, sc.
The nature of data set [20]: Average tissue concentration of conjugate at a dose of 3 mg/Kg in BALB/c mice skeletal muscle when given s.c. measured after 24 h; n=3. Type of data set: ADME, tissue-based. Conditions: mouse, in vivo, sc.
Data set [21] is described as follows: Average tissue concentration of conjugate at a dose of 3 mg/Kg in BALB/c mice skeletal muscle when given i.v. measured after 24 h; n=3. The data set is classed as ADME, tissue-based. Conditions: mouse, in vivo, iv.
A short description of data set [22]: Average tissue concentration of conjugate at a dose of 3 mg/Kg in BALB/c mice spleen when given s.c. measured after 24 h; n=3. The data set is classed as ADME, tissue-based. The note with it: mouse, in vivo, sc.
Data set [23] in a line: Average tissue concentration of conjugate at a dose of 3 mg/Kg in BALB/c mice kidney when given i.v. measured after 24 h; n=3. Type of data set: ADME. The note with it: mouse, in vivo, iv.
A short description of data set [24]: Half-life of the conjugate when treated with 25% murine serum for enzymatic stability. The data set is classed as ADME. The note with it: mouse. Put shortly:
(§3)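 Conjugates at 20 μM in 10% FBS RPMI 1640 medium or 25% mouse serum (Hepes-stabilised, diluted in PBS, pH 7.1–7.4), incubated at 37 °C. Sampled to 168 h (FBS) or 48 h (serum); proteins precipitated with 10% DCA, PNA 6mer internal standard added. Analysed by C3 RP-HPLC at 60 °C; t1/2 from normalised full-length peak area versus time.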

The nature of data set [25]: Average tissue concentration of conjugate at a dose of 3 mg/Kg in BALB/c mice pancreas when given i.v. measured after 24 h; n=3. Type of data set: ADME. The note with it: mouse, in vivo, iv.
Data set [26] deals with CD40 mRNA. In words: […] CD40 expression in BCL1 cells treated with 1 uM peptide nucleic acid (PNA)conjugate; n=3. Type of data set: functional, cell-based. The note with it: Mus musculus. An outline of the steps:
as §2

Data set [27] in a line: Average tissue concentration of conjugate at a dose of 3 mg/Kg in BALB/c mice spleen when given i.v. measured after 24 h; n=3. Type of data set: ADME, tissue-based. Conditions: mouse, in vivo, iv.
Data set [28] in a line: Average tissue concentration of conjugate at a dose of 3 mg/Kg in BALB/c mice skin when given s.c. measured after 24 h; n=3. Type of data set: ADME. The note with it: mouse, in vivo, sc.
Data set [29] in a line: Average tissue concentration of conjugate at a dose of 3 mg/Kg in BALB/c mice injection site when given s.c. measured after 24 h; n=3. The note with it: mouse, in vivo, sc. The data set is classed as ADME.
A short description of data set [30]: Half-life of the conjugate when treated with 10% foetal bovine serum for enzymatic stability; No degradation observed within the period of time indicated. Type of data set: ADME, Bos taurus. Conditions: cattle. An outline of the steps: as §3
Data set [31] can be described thus: Half-life of the conjugate when treated with 10% foetal bovine serum for enzymatic stability. Type of data set: ADME, Bos taurus. Conditions: cattle. An outline of the steps: as §3
The test system of data set [32] is CD40 mRNA. Put plainly: […] CD40 expression in BCL1 cells treated with 3 uM peptide nucleic acid (PNA)conjugate; n=3. The data set is classed as functional, cell-based. Conditions: Mus musculus. An outline of the steps: as §2
In data set [33] the test system is BCL1. In words: Inhibitory concentration against BCL1 cell proliferation in WST-1 assay; Range 5-10. Type of data set: functional, Mus musculus. An outline of the steps: as §1
In general terms: Tetrazolium assays rely on reduction of a dye to a coloured formazan, in cell work by metabolically active cells.

Data set [34] relates to BCL1. Put plainly: Inhibitory concentration against BCL1 cell proliferation in WST-1 assay; Range 10-20. Type of data set: functional, Mus musculus. Put shortly:
as §1

Data set [35] in a line: Half-life of the conjugate when treated with 25% murine serum for enzymatic stability; Range 2-3 h. Type of data set: ADME. The note with it: mouse. An outline of the steps:
as §3

Data set [36] in a line: Half-life of the conjugate when treated with 25% murine serum for enzymatic stability; No data available. The note with it: mouse. Type of data set: ADME. An outline of the steps:
as §3

Regarding `NCCCC[C@@H](C=O)NC(=O)[C@H](CCCCN)NC(=O)[C@H](CCCCN)NC(=O)[C@H](CCCCN)NC(=O)[C@H](CCCCN)NC(=O)[C@H](CCCCN)NC(=O)[C@H](CCCCN)NC(=O)[C@H](CCCCN)NC(=O)[C@@H](N)CCCCN`, the Biodistribution came out at 0.2 ug equiv/g in data set [1]; 0.76 ug equiv/g in data set [2]; 0.23 ug equiv/g in data set [3]; 0.18 ug equiv/g in data set [4]; 0.31 ug equiv/g in data set [5]; 0.07 ug equiv/g in data set [6]. The Biodistribution stood at 1.94 ug equiv/g in data set [7]; 0.26 ug equiv/g in data set [8]; 1.31 ug equiv/g in data set [9]; 1.25 ug equiv/g in data set [11]; 0.38 ug equiv/g in [13]; 5.44 ug equiv/g in data set [14]. Further, the Biodistribution was 2.07 ug equiv/g in data set [15]; 11.47 ug equiv/g in data set [16]; 0.22 ug equiv/g in data set [17]; 0.1 ug equiv/g in data set [18]; 11.55 ug equiv/g in [19]; 0.2 ug equiv/g in [20]. Moreover, the Biodistribution in [21] is 0.29 ug equiv/g; in data set [22], 1.51 ug equiv/g; in [23], 12.74 ug equiv/g; in data set [25], 0.6 ug equiv/g; in [27], 3.68 ug equiv/g; in [28] it was 0.75 ug equiv/g. The Biodistribution in data set [29] is on record as 20 ug equiv/g. In addition, in [10], the “IC50 for cell proliferation” value was determined as 20 µM. Also, the UTC in data set [12] is 39% [middle of 7 runs]; in data set [26], 88% [middle of 7 runs]. The half-life in data set [24] is 402 min; in data set [30] it was over 7 days.

On to `NCCCC[C@@H](C=O)NC(=O)CC(CCCN)NC(=O)CC(CCCN)NC(=O)CC(CCCN)NC(=O)CC(CCCN)NC(=O)CC(CCCN)NC(=O)CC(CCCN)NC(=O)CC(CCCN)NC(=O)CC(N)CCCN` (stereo partly drawn), for which the half-life in [31] was over 7 days; in data set [24], over 2880 min. The UTC in [32] was determined as 81%; in data set [12], 66%; in [26] it was 94%. The Cell viability in [33] was 10 µM.

Regarding `NCCCC[C@@H](C=O)NC(=O)[C@H](CCCCN)NC(=O)[C@H](CCCCN)NC(=O)[C@H](CCCN=C(N)N)NC(=O)[C@H](CCCCN)NC(=O)[C@H](CCCCN)NC(=O)[C@H](CCCN=C(N)N)NC(=O)[C@H](CCCCN)NC(=O)[C@@H](N)CCCCN` (H-KKRKKRKKK-aldehyde), the half-life in [31] was 3.75 days; in [35] it was 180 min. This compound also gave a concentration for half-maximal inhibition (IC50) in [34] of 20 µM. The UTC in data set [32] stood at 76%; in data set [12], 43%; in data set [26], 90%.

Compound `NCCCC[C@@H](C=O)NC(=O)[C@H](CCCCN)NC(=O)[C@H](CCCCN)NC(=O)CC(CCCN)NC(=O)[C@H](CCCCN)NC(=O)[C@H](CCCCN)NC(=O)CC(CCCN)NC(=O)[C@H](CCCCN)NC(=O)[C@@H](N)CCCCN` (stereo partly drawn) (H-KK[X1]KK[X1]KKK-aldehyde) had a half-life in data set [31] of over 7 days. The UTC in data set [32] was 82%; in data set [12], 61%; in data set [26] it was 98%. Also, the Cell viability in data set [33] came to 10 µM. Also, the T1/2 result in data set [36] is reported as “No data available”.
